Results taken from paper PMC9301951 (ACS Omega, 2022).

How the values were obtained:
[1] = molecular target: equine serum-derived BuChE (eqBuChE) (Equus caballus, UniProt P81908); assay: Cholinesterase inhibition assay, BuChE; type: biochemical, horse; conditions: read-out: BuChE inhibitory activity inhibition (%)
[2] = molecular target: electric eel-derived AChE (eeAChE) (Electrophorus electricus, UniProt O42275); assay: Cholinesterase inhibition assay, AChE; type: biochemical; conditions: read-out: AChE inhibitory activity inhibition (%)
Sequence of electric eel-derived AChE (eeAChE) (O42275 24-633): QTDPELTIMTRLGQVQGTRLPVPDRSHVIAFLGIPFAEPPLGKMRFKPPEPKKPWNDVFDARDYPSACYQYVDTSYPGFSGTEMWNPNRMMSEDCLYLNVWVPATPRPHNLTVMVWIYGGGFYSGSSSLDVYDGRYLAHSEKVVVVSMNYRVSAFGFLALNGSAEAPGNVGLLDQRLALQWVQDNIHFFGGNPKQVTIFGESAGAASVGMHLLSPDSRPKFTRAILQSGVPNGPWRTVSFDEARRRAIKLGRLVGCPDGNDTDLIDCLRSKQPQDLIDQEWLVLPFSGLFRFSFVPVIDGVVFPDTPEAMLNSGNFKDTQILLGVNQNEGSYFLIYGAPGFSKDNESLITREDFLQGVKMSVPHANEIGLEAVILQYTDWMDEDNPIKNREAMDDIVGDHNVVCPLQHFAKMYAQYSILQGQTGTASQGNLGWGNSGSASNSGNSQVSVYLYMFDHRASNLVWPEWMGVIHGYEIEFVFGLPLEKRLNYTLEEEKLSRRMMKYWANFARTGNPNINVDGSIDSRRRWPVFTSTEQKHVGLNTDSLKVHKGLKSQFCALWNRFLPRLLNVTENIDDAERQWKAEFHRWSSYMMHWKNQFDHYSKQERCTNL

[3] = system: SK-N-SH cells; assay: Neuroprotective effect on H2O2-induced decrease in cell viability; type: cell-based; conditions: Figure 5; H2O2-treated neurons, concentrations of 0.075–0.6 μM
Outline: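 Cells challenged with H2O2 and treated with test compound at 0.15 μM. Viability given as % of control, with control set at 100%. Recovery (%) is viability of compound-treated cells minus viability of H2O2-only cells. Data are mean ± SD, n = 3.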

Sequence of equine serum-derived BuChE (eqBuChE) (P81908 whole entry): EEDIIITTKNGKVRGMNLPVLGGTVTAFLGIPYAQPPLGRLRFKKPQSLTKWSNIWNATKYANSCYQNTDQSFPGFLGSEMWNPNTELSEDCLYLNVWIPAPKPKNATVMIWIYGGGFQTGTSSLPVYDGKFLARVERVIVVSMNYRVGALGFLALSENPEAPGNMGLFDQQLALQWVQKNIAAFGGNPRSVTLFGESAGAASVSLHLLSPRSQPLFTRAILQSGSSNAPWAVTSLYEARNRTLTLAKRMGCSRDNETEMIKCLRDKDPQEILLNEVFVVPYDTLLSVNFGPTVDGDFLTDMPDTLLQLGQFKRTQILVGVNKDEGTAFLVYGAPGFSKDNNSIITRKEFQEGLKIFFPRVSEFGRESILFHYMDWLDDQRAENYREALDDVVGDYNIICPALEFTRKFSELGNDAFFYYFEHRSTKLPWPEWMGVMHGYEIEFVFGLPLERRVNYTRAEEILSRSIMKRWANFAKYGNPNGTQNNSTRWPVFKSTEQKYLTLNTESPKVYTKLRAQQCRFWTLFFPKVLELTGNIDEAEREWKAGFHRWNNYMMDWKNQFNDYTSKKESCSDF

SMILES | inhibition at 10000 µM [1] [%] | inhibition at 10000 µM [2] [%] | cell viability [3] [%]
COc1ccc2c3c1O[C@H]1C[C@@H](O)C=C[C@@]31CCN(C)C2 [galantamine] | 96.21 ± 0.18 |  | 
COC(=O)C1=CO[C@@H](O)[C@@H]2C(CO)=CC[C@H]12 [genipin 1, genipin] | 2.42 ± 0.18 | 4.94 ± 0.05 | > 78
COC(=O)C1=CO[C@@H](O[C@@H]2O[C@H](CO)[C@@H](O)[C@H](O)[C@H]2O)[C@@H]2C(CO)=CC[C@H]12 [geniposide] | 2.09 ± 0.18 | 0.73 ± 0.11 | 
